# The source made the active and inactive calls. No cut-off for these calls is given here.
# Experiments:
# Integrin alpha-V/beta-6 [1] = molecular target: T1, Integrin alpha-V/beta-6 (Homo sapiens, UniProt P06756+P18564); test: Antagonist activity at alphaVbeta6 in human HT-29 cells assessed as reduction in cell adhesion to fibronectin pre-incubated for 30 mins before fibronectin and further incubated for 1 hr by nitrophenyl-N-acetyl-beta-D-glucosaminide substrate based chromogenic assay
# Procedure, shortened: (§1)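 Compound or methanol vehicle pre-incubated with cells for 30 min at room temperature. Cells then plated on wells coated overnight at 4 °C with fibronectin 10 µg/mL (SK-MEL-24, K562, HT-29) or fibrinogen 10 µg/mL (MCF7, HEL). Seeding was 50,000 cells/well, or 100000 for HEL. Adhesion ran 1 h at room temperature. Wells washed with 1% BSA/PBS. Quadruplicate, at least three repeats.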
# [2] = molecular target: T2, Integrin alpha-IIb/beta-3 (Homo sapiens, UniProt P05106+P08514); test: Antagonist activity at alpha2bbeta3 in human HEL cells assessed as reduction in cell adhesion to fibrinogen pre-incubated for 30 mins before fibrinogen and further incubated for 1 hr by nitrophenyl-N-acetyl-beta-D-glucosaminide substrate based chromogenic assay; procedure, shortened: as §1
# Integrin alpha-5/beta-1 [3] = molecular target: T3, Integrin alpha-5/beta-1 (Homo sapiens, UniProt P05556+P08648); test: Agonist activity at alpha5beta1 in human K562 cells assessed as increase in cell adhesion to fibronectin pre-incubated for 30 mins and further incubated for 1 hr by nitrophenyl-N-acetyl-beta-D-glucosaminide substrate based chromogenic assay; conditions: filed as agonist, time 90.0 min
# Procedure, shortened: as §1, with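 “BSA/PBS. Adherent cells read by hexosaminidase substrate, absorbance 405 nm.” for “BSA/PBS.”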
# Integrin alpha-5/beta-1 [4] = molecular target: T3, Integrin alpha-5/beta-1; test: Agonist activity at alpha5beta1 in human K562 cells assessed as increase in cell adhesion to fibronectin at 10 ug/ml pre-incubated for 30 mins and further incubated for 1 hr in presence of integrin antagonist c(-RGDfV) by nitrophenyl-N-acetyl-beta-D-glucosaminide substrate based chromogenic assay; conditions: dose 10.0 µg/ml, time 90.0 min
# Procedure, shortened: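 Agonist-coated wells (10 µg/mL in methanol). Cells pre-treated 10 min before plating with neutralizing anti-α5, anti-αv or anti-α4 antibody (10 µg/mL), or pre-incubated with c(-RGDfV) (1 µM). K562 plated at 50,000/well and Jurkat E6.1 at 500,000/well. Adhesion quantified as in the standard assay.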
# Integrin alpha-5/beta-1 [5] = molecular target: T3, Integrin alpha-5/beta-1; test: Agonist activity at alpha5beta1 in human K562 cells assessed as increase in cell adhesion to fibronectin pre-incubated for 30 mins before fibronectin and further incubated for 1 hr by nitrophenyl-N-acetyl-beta-D-glucosaminide substrate based chromogenic assay
# Procedure, shortened: as §1, with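 “BSA/PBS. Adherent cells read by hexosaminidase substrate, absorbance 405 nm.” for “BSA/PBS.”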
# [6] = molecular target: Integrin alpha-L/beta-2 (LFA-1) (Homo sapiens, UniProt P05107+P20701); test: Antagonist activity at alphaLbeta2 in human Jurkat E6.1 cells assessed as reduction in cell adhesion to ICAM1 pre-incubated for 30 mins before ICAM1 and further incubated for 30 mins by […]; format: cell-based
# Procedure, shortened: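 Jurkat E6.1 cells labelled with CellTracker green CMFDA (12.5 µM, 30 min, 37 °C), washed, then pre-incubated 30 min at 37 °C with compound or methanol. Plated at 500,000/well on VCAM-1 (α4β1) or ICAM-1 (αLβ2) coated wells (5 µg/mL) for 30 min at 37 °C. Cells lysed in 0.5% Triton X-100; fluorescence read Ex485/Em535. Quadruplicate, at least three repeats.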
# Integrin alpha-V/beta-6 [7] = molecular target: T1, Integrin alpha-V/beta-6; test: Inhibition of fibronectin binding to alphaVbeta6 isolated form human HT-29 cells incubated for 1 hr by […] competitive solid-phase binding assay; format: tissue-based
# [8] = molecular target: T2, Integrin alpha-IIb/beta-3; test: Agonist activity at alpha2bbeta3 in human HEL cells assessed as increase in cell adhesion to fibrinogen pre-incubated for 30 mins before fibrinogen and further incubated for 1 hr by nitrophenyl-N-acetyl-beta-D-glucosaminide substrate based chromogenic assay; procedure, shortened: as §1
# Integrin alpha-V/beta-5 [9] = molecular target: T4, Integrin alpha-V/beta-5 (Homo sapiens, UniProt P06756+P18084); test: Antagonist activity at alphaVbeta5 in human MCF7 cells assessed as reduction in cell adhesion to fibrinogen pre-incubated for 30 mins before fibrinogen and further incubated for 1 hr by nitrophenyl-N-acetyl-beta-D-glucosaminide substrate based chromogenic assay; procedure, shortened: as §1
# Integrin alpha-V/beta-3 = Integrin alpha-V/beta-3 (Homo sapiens, UniProt P05106+P06756); test: Inhibition of fibronectin binding to human recombinant alphaVbeta3 expressed in HEK293 cells incubated for 1 hr by […] competitive solid-phase binding assay; format: cell-based
# Integrin alpha-5/beta-1 [10] = molecular target: T3, Integrin alpha-5/beta-1; test: Agonist activity at alpha5beta1 in human K562 cells assessed as assessed as increase in ERK1/2 phosphorylation at 1 to 100 nM by Western blot analysis; format: cell-based; conditions: filed as agonist, dose 1-100 nM
# MCF7 = test: Toxicity in human MCF7 cells assessed as induction of cell necrosis and/or apoptosis incubated for 3 hrs by annexin V-PE and 7-AAD staining based by flow cytometry; conditions: mcf7, 3 h
# Procedure, shortened: (§2)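 After 3 h incubation, cells resuspended in complete medium and stained with annexin V-PE/7-AAD reagent for 20 min at room temperature in the dark. Flow cytometry sorted cells into viable, early apoptotic and late apoptotic/necrotic populations.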
# HEL = test: Toxicity in human HEL cells assessed as induction of cell necrosis and/or apoptosis incubated for 3 hrs by annexin V-PE and 7-AAD staining based by flow cytometry; procedure, shortened: as §2
# Integrin alpha-V/beta-5 [11] = molecular target: T4, Integrin alpha-V/beta-5; test: Inhibition of fibrinogen binding to alphaVbeta5 isolated form human mCf7 cells incubated for 1 hr by […] competitive solid-phase binding assay
# SK-MEL-24 = test: Toxicity in human SK-MEL-24 cells assessed as induction of cell necrosis and/or apoptosis incubated for 3 hrs by annexin V-PE and 7-AAD staining based by flow cytometry; conditions: sk-mel-24, 3 h; procedure, shortened: as §2
# [12] = molecular target: T2, Integrin alpha-IIb/beta-3; test: Agonist activity at alpha2bbeta3 in human K562 cells assessed as increase in cell adhesion to fibrinogen pre-incubated for 30 mins and further incubated for 1 hr in presence of alpha2bbeta3 antagonist Tirofiban by nitrophenyl-N-acetyl-beta-D-glucosaminide substrate based chromogenic assay; conditions: time 90.0 min
# Integrin alpha-V/beta-6 [13] = molecular target: T1, Integrin alpha-V/beta-6; test: Agonist activity at alphaVbeta6 in human HT-29 cells assessed as increase in cell adhesion to fibronectin pre-incubated for 30 mins before fibronectin and further incubated for 1 hr by nitrophenyl-N-acetyl-beta-D-glucosaminide substrate based chromogenic assay
# Procedure, shortened: as §1, with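 “BSA/PBS. Adherent cells read by hexosaminidase substrate, absorbance 405 nm.” for “BSA/PBS.”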
# Integrin alpha-V/beta-5 [14] = molecular target: T4, Integrin alpha-V/beta-5; test: Agonist activity at alphaVbeta5 in human MCF7 cells assessed as increase in cell adhesion to fibrinogen pre-incubated for 30 mins before fibrinogen and further incubated for 1 hr by nitrophenyl-N-acetyl-beta-D-glucosaminide substrate based chromogenic assay
# Procedure, shortened: as §1, with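 “BSA/PBS. Adherent cells read by hexosaminidase substrate, absorbance 405 nm.” for “BSA/PBS.”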
# Integrin alpha-5/beta-1 [15] = molecular target: T3, Integrin alpha-5/beta-1; test: Inhibition of fibronectin binding to alpha5beta1 isolated from human K562 cells incubated for 1 hr by […] competitive solid-phase binding assay; format: tissue-based
# Procedure, shortened: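 Plates coated overnight at 4 °C in carbonate buffer pH 9.6 with fibronectin 0.5 µg/mL (αvβ3, αvβ6, α5β1), fibrinogen 10 µg/mL (αIIbβ3, αvβ5) or ICAM-1 (αLβ2). Blocked 1 h in buffer containing Ca/Mg/Mn 1 mM each and 1% BSA. Purified integrin (3–10 µg/mL) incubated with compound (10⁻⁴–10⁻¹⁰ M) 1 h at room temperature. Bound integrin detected with primary antibody then AlexaFluor488 secondary, Ex485/Em535. Duplicate, at least three repeats.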
Compound,IC50 (Integrin alpha-V/beta-6 [1]) [nM],IC50 [2] [nM],Activity (Integrin alpha-5/beta-1 [3]),EC50 (Integrin alpha-5/beta-1 [5]) [nM],IC50 [6] [nM],IC50 (Integrin alpha-V/beta-6 [7]) [nM],EC50 [8] [nM],IC50 (Integrin alpha-V/beta-5 [9]) [nM],IC50 (Integrin alpha-V/beta-3) [nM],Activity (Integrin alpha-5/beta-1 [10]),Activity (MCF7),Activity (HEL),IC50 (Integrin alpha-V/beta-5 [11]) [nM],Activity (SK-MEL-24),Activity ([12]; filed as agonist),EC50 (Integrin alpha-V/beta-6 [13]) [nM],EC50 (Integrin alpha-V/beta-5 [14]) [nM],IC50 (Integrin alpha-5/beta-1 [15]) [nM],Activity (Integrin alpha-5/beta-1 [4]; filed as agonist),other results
Nc1ccc(CNC(=O)N2C(=O)CC2CC(=O)O)cc1.O=C(O)C(F)(F)F (configuration not stated),> 5000,> 5000,Dose-dependent effect,44.5,0.39,> 1000,> 5000,> 5000,9.9,Active,Non-Toxic,Non-Toxic,> 1000,Non-Toxic,Active,> 5000,> 5000,9.7,,Activity (Integrin alpha-5/beta-1 [4]): inactive
Cc1ccccc1NC(=O)N1C(=O)CC1CC(=O)NCC(=O)O (configuration not stated),> 5000,> 5000,Dose-dependent effect,9.9,> 5000,> 1000,> 5000,> 5000,> 1000,Dose-dependent effect,Non-Toxic,Non-Toxic,> 1000,Non-Toxic,Active,> 5000,> 5000,52,Active,
NCc1ccc(NC(=O)N2C(=O)CC2CC(=O)NCCC(=O)O)cc1.O=C(O)C(F)(F)F (configuration not stated),> 5000,1560,Dose-dependent effect,6.7,> 5000,> 1000,1560,> 5000,> 1000,Dose-dependent effect,Non-Toxic,Non-Toxic,> 1000,Non-Toxic,,> 5000,> 5000,5.5,Active,Activity [12]: inactive
